In ChEMBL document CHEMBL4265871, “Novel alkylated azoles as potent antifungals” (Eur J Med Chem, 2017):
Converted amounts (≈) assume the structure as drawn.

How the values were obtained:
[1] = Selectivity index, ratio of EC50 for toxicity in human BEAS2B cells to MIC100 for antifungal activity against Candida albicans ATCC 10231; format: cell-based; details: BEAS-2B cells, read-out: Selectivity Index
Method in brief: (§1)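 Selectivity index is the EC50 against the mammalian line (A549 or BEAS-2B) divided by the MIC against the given fungal strain.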

[2] = Hemolytic activity in mouse erythrocytes assessed as hemolysis level at 3.9 ug/ml incubated for 1 hr at 37 degC; format: ADME, cell-based, Erythrocyte; details: read-out: Activity
Method in brief: (§2)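 Mouse erythrocytes incubated 1 h at 37 °C with test agents over 1.95 to 125 µg/mL. Percent lysis is read for each concentration.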

[3] = Selectivity index, ratio of […] for toxicity in human A549 cells to MIC50 for antifungal activity against Aspergillus terreus ATCC MYA-3633; format: cell-based; details: read-out: Selectivity Index
Candida albicans [4] = experiment: Antifungal activity against Candida albicans ATCC 10231 incubated for 48 hrs by modified CLSI M27-A3 protocol based method; format: functional; details: ATCC 10231, 48 h, read-out: MIC100
Method in brief: (§3)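 For C. albicans ATCC 10231, C. krusei ATCC 6258 and C. parapsilosis ATCC 22019, MIC-0 was read, meaning complete growth inhibition. For azole controls, MIC-2 (50% growth inhibition) was reported instead. Caspofungin and voriconazole were tested here; other controls came from earlier work.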

[5] = Selectivity index, ratio of EC50 for toxicity in human BEAS2B cells to MIC50 for antifungal activity against Candida albicans ATCC 64124; format: cell-based; details: BEAS-2B cells, read-out: Selectivity Index; method in brief: as §1
Aspergillus terreus = experiment: Antifungal activity against Aspergillus terreus ATCC MYA-3633 incubated for 48 hrs by CLSI M38-A2 protocol based method; format: functional; details: ATCC MYA-3633, 48 h, read-out: MIC100
[6] = Selectivity index, ratio of […] for toxicity in human BEAS2B cells to MIC50 for antifungal activity against Aspergillus terreus ATCC MYA-3633; format: cell-based; details: BEAS-2B cells, read-out: Selectivity Index
in vitro = details: mouse, mouse erythrocytes
[7] = Hemolytic activity in mouse erythrocytes assessed as hemolysis level at 1.95 ug/ml incubated for 1 hr at 37 degC; format: ADME, cell-based, Erythrocyte; details: read-out: Activity; method in brief: as §2
[8] = Selectivity index, ratio of […] for toxicity in human BEAS2B cells to MIC50 for antifungal activity against Aspergillus nidulans ATCC 38163; format: cell-based; details: BEAS-2B cells, read-out: Selectivity Index
[9] = Selectivity index, ratio of EC50 for toxicity in human A549 cells to MIC50 for antifungal activity against Candida krusei ATCC 6258
[10] = Selectivity index, ratio of EC50 for toxicity in human A549 cells to MIC100 for antifungal activity against Candida albicans ATCC 10231; format: cell-based; details: read-out: Selectivity Index; method in brief: as §1
[11] = Hemolytic activity in mouse erythrocytes assessed as hemolysis level at 31.3 ug/ml incubated for 1 hr at 37 degC; format: ADME, cell-based, Erythrocyte; details: read-out: Activity; method in brief: as §2
Pichia kudriavzevii = experiment: Antifungal activity against Candida krusei ATCC 6258 incubated for 48 hrs by modified CLSI M27-A3 protocol based method; format: functional; details: ATCC 6258, 48 h, read-out: MIC100; method in brief: as §3
[12] = Selectivity index, ratio of EC50 for toxicity in human A549 cells to MIC50 for antifungal activity against ITC and FLC-resistant Candida albicans ATCC MYA-90819; format: cell-based; details: read-out: Selectivity Index; method in brief: as §1
[13] = Selectivity index, ratio of […] for toxicity in human BEAS2B cells to MIC50 for antifungal activity against Aspergillus flavus ATCC MYA-3631; format: cell-based; details: BEAS-2B cells, read-out: Selectivity Index
Candida albicans [14] = experiment: Antifungal activity against ITC and FLC-resistant Candida albicans ATCC MYA-1003 incubated for 48 hrs by modified CLSI M27-A3 protocol based method; format: functional; details: ATCC MYA-1003, 48 h
Method in brief: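 Because these Candida strains show trailing growth, MIC-2 was read, meaning 50% growth inhibition. Caspofungin and voriconazole were tested here; other controls came from earlier work.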

[15] = Selectivity index, ratio of EC50 for toxicity in human BEAS2B cells to MIC50 for antifungal activity against ITC and FLC-susceptible Candida albicans ATCC MYA-2310; format: cell-based; details: BEAS-2B cells, read-out: Selectivity Index
Method in brief: (§4)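 Ratio of the compound's EC50 against BEAS-2B cells to its MIC against the named C. albicans strain. […] For C. albicans strains other than ATCC 10231, trailing growth meant MIC-2 was taken, meaning 50% growth inhibition.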

[16] = Toxicity in human A549 cells assessed as reduction in cell viability incubated for 24 hrs by resazurin dye based assay
Method in brief: (§5)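 Toxicity tested in the nucleated lines A549 and BEAS-2B to give EC50 values. Selectivity index is EC50 against the mammalian line divided by the MIC against a given fungal strain.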

[17] = Selectivity index, ratio of EC50 for toxicity in human BEAS2B cells to MIC50 for antifungal activity against Candida krusei ATCC 6258; details: BEAS-2B cells
[18] = Hemolytic activity in mouse erythrocytes assessed as hemolysis level at 15.6 ug/ml incubated for 1 hr at 37 degC; format: ADME, cell-based, Erythrocyte; details: read-out: Activity; method in brief: as §2
[19] = Selectivity index, ratio of EC50 for toxicity in human A549 cells to MIC50 for antifungal activity against Candida albicans ATCC 64124; format: cell-based; details: read-out: Selectivity Index; method in brief: as §1
[20] = Selectivity index, ratio of EC50 for toxicity in human A549 cells to MIC50 for antifungal activity against ITC and FLC-susceptible Candida albicans ATCC MYA-2876; format: cell-based; details: read-out: Selectivity Index; method in brief: as §1
[21] = Selectivity index, ratio of EC50 for toxicity in human A549 cells to MIC50 for antifungal activity against ITC and FLC-resistant Candida albicans ATCC MYA-1003; format: cell-based; details: read-out: Selectivity Index; method in brief: as §1
[22] = Selectivity index, ratio of EC50 for toxicity in human BEAS2B cells to MIC50 for antifungal activity against ITC and FLC-resistant Candida albicans ATCC MYA-1003; format: cell-based; details: BEAS-2B cells, read-out: Selectivity Index; method in brief: as §1
[23] = Hemolytic activity in mouse erythrocytes assessed as hemolysis level at 125 ug/ml incubated for 1 hr at 37 degC; format: ADME, cell-based, Erythrocyte; details: read-out: Activity; method in brief: as §2
[24] = Toxicity in human BEAS2B cells assessed as reduction in cell viability incubated for 24 hrs by resazurin dye based assay; details: BEAS-2B cells; method in brief: as §5
Aspergillus flavus = experiment: Antifungal activity against Aspergillus flavus ATCC MYA-3631 incubated for 48 hrs by CLSI M38-A2 protocol based method; format: functional; details: ATCC MYA-3631, 48 h, read-out: MIC100
[25] = Selectivity index, ratio of EC50 for toxicity in human BEAS2B cells to MIC50 for antifungal activity against ITC and FLC-resistant Candida albicans ATCC MYA-90819; format: cell-based; details: BEAS-2B cells, read-out: Selectivity Index; method in brief: as §4
[26] = Selectivity index, ratio of EC50 for toxicity in human A549 cells to MIC50 for antifungal activity against Candida glabrata ATCC 2001; format: cell-based; details: read-out: Selectivity Index; method in brief: as §1
[27] = Hemolytic activity in mouse erythrocytes assessed as hemolysis level at 7.8 ug/ml incubated for 1 hr at 37 degC; format: ADME, cell-based, Erythrocyte; details: read-out: Activity; method in brief: as §2
[28] = Selectivity index, ratio of EC50 for toxicity in human BEAS2B cells to MIC50 for antifungal activity against Candida glabrata ATCC 2001; format: cell-based; details: BEAS-2B cells, read-out: Selectivity Index; method in brief: as §1
[29] = Selectivity index, ratio of […] for toxicity in human A549 cells to MIC50 for antifungal activity against Aspergillus nidulans ATCC 38163; format: cell-based; details: read-out: Selectivity Index

| Compound | selectivity ratio [1] | hemolysis at 1 h, 3.9 ug/ml [2] [%] | selectivity ratio [3] | MIC (Candida albicans [4]) [µM] | selectivity ratio [5] | MIC (Aspergillus terreus) [µM] | selectivity ratio [6] | hemolysis at 1 h, 62.5 ug/ml (in vitro) [%] | hemolysis at 1 h, 1.95 ug/ml [7] [%] | selectivity ratio [8] | selectivity ratio [9] | selectivity ratio [10] | hemolysis at 1 h, 31.3 ug/ml [11] [%] | MIC (Pichia kudriavzevii) [µM] | selectivity ratio [12] | selectivity ratio [13] | MIC50 (Candida albicans [14]) [µM] | selectivity ratio [15] | EC50 at 24 h [16] [µg/mL] | selectivity ratio [17] | also measured |
| --- | --- | --- | --- | --- | --- | --- | --- | --- | --- | --- | --- | --- | --- | --- | --- | --- | --- | --- | --- | --- | --- |
| CCCCCCCCC(O)(Cn1cncn1)c1ccc(F)cc1F (configuration not stated) | 7 | 0 | 2 | 5.8 (≈ 1.96 µg/mL) | 3 | 23.1 (≈ 7.79 µg/mL) | 2 | 69 | 0 | 27 | 50 | 6 | 68.4 | 0.71 (≈ 0.24 µg/mL) | 6 | 0.4 | 5.8 (≈ 1.96 µg/mL) | 7 | 12 (≈ 35.6 µM) | 54 | hemolysis at 1 h, 15.6 ug/ml [18]: 66.7%; selectivity ratio [19]: 3; selectivity ratio [20]: 6; selectivity ratio [21]: 6; selectivity ratio [22]: 7; hemolysis at 1 h, 125 ug/ml [23]: 97.1%; EC50 at 24 h [24]: 13 µg/mL (≈ 38.5 µM); MIC (Aspergillus flavus): 92.8 µM (≈ 31.3 µg/mL); selectivity ratio [25]: 7; selectivity ratio [26]: 6; hemolysis at 1 h, 7.8 ug/ml [27]: 46.8%; selectivity ratio [28]: 7; selectivity ratio [29]: 25 |
| CCCCC(O)(Cn1cncn1)c1ccc(F)cc1F (configuration not stated) | 19 | 0 | 2 | 6.9 (≈ 1.94 µg/mL) | 2 | 55.5 (≈ 15.6 µg/mL) | 2 | 0 | 0 | 19 | 522 | 16 | 3.7 | 0.21 (≈ 0.0591 µg/mL) | 2 | 2 | 13.9 (≈ 3.91 µg/mL) | 1 | > 31.3 | 600 | hemolysis at 1 h, 15.6 ug/ml [18]: 0%; selectivity ratio [19]: 2; selectivity ratio [20]: 4; selectivity ratio [21]: 8; selectivity ratio [22]: 9; hemolysis at 1 h, 125 ug/ml [23]: 0%; EC50 at 24 h [24]: 36 µg/mL (≈ 128 µM); MIC (Aspergillus flavus): 55.5 µM (≈ 15.6 µg/mL); selectivity ratio [25]: 2; selectivity ratio [26]: 1; hemolysis at 1 h, 7.8 ug/ml [27]: 0%; selectivity ratio [28]: 1; selectivity ratio [29]: 16 |
| CCCCCCC(O)(Cn1cncn1)c1ccc(F)cc1 (configuration not stated) | 2 | 0 | 2 | 53.5 (≈ 15.6 µg/mL) | 1 | 53.5 (≈ 15.6 µg/mL) | 2 | 7 | 0 | 16 | 32 | 2 | 0 | 3.3 (≈ 0.962 µg/mL) | 32 | 1 | 26.8 (≈ 7.81 µg/mL) | 4 | > 31.3 | 32 | hemolysis at 1 h, 15.6 ug/ml [18]: 0%; selectivity ratio [19]: 1; selectivity ratio [20]: 4; selectivity ratio [21]: 4; selectivity ratio [22]: 4; hemolysis at 1 h, 125 ug/ml [23]: 24.1%; EC50 at 24 h [24]: > 31.3 µg/mL; MIC (Aspergillus flavus): > 107 µM; selectivity ratio [25]: 32; selectivity ratio [26]: 4; hemolysis at 1 h, 7.8 ug/ml [27]: 5.2%; selectivity ratio [28]: 4; selectivity ratio [29]: 16 |
| CCCCCC(O)(Cn1cncn1)c1ccccc1Cl (configuration not stated) | 4 | 0 | 2 | 26.5 (≈ 7.79 µg/mL) | 1 | 53.1 (≈ 15.6 µg/mL) | 2 | 0 | 0 | 32 | 32 | 4 | 0 | 3.3 (≈ 0.97 µg/mL) | 65 | 1 | 26.5 (≈ 7.79 µg/mL) | 32 | > 31.3 | 32 | hemolysis at 1 h, 15.6 ug/ml [18]: 0%; selectivity ratio [19]: 1; selectivity ratio [20]: 32; selectivity ratio [21]: 4; selectivity ratio [22]: 4; hemolysis at 1 h, 125 ug/ml [23]: 81%; EC50 at 24 h [24]: > 31.3 µg/mL; MIC (Aspergillus flavus): > 106 µM; selectivity ratio [25]: 65; selectivity ratio [26]: 32; hemolysis at 1 h, 7.8 ug/ml [27]: 0%; selectivity ratio [28]: 32; selectivity ratio [29]: 32 |
